Converted amounts (≈) assume the structure as drawn. The source made the active and inactive calls. The rule behind the calls is not given here.
Assays:
[1] = molecular target: Sodium channel protein type 3 subunit alpha (Homo sapiens, UniProt Q9NY46); test: Inhibition of human NaV1.3 expressed in HEK cells by electrophysiological method; type: cell-based
[2] = Dissociation constant, pKa of compound; type: physicochemical
[3] = Lipophilicity, log D of the compound; type: physicochemical; settings: octanol/water
Rattus norvegicus [4] = test: Antipain activity in tibial nerve transection surgery model of rat assessed as reduction of noxious pinch evoked activity at 9 to 18 mg/kg administered as iv bolus dose measured every 15 mins for 30 mins; type: functional, organism-based
In short: (§1)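 Rats given tibial nerve transection 2 to 3 weeks before recording. Anaesthesia with isoflurane (5% in O2) in a stereotaxic frame, body temperature held at 37 °C, and laminectomy to expose spinal segments L4-5. After stable baseline responses, compound given as IV bolus; evoked activity assessed every 15 min for up to 30 min per dose. Randomised, blinded dosing. Dry blood spots taken for plasma exposure.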

Rattus norvegicus [5] = test: Antipain activity in tibial nerve transection surgery model of rat assessed as reduction of mechanical punctate stimuli evoked activity at 9 to 18 mg/kg administered as iv bolus dose measured every 15 mins for 30 mins; type: functional, organism-based; in short: as §1
Rattus norvegicus [6] = test: Antipain activity in tibial nerve transection surgery model of rat assessed as reduction of heat evoked activity at 9 to 18 mg/kg administered as iv bolus dose measured every 15 mins for 30 mins; type: functional, organism-based; in short: as §1
Rattus norvegicus [7] = test: Antipain activity in tibial nerve transection surgery model of rat assessed as reduction of innocuous brush evoked activity at 9 to 18 mg/kg administered as iv bolus dose measured every 15 mins for 30 mins; type: functional, organism-based; in short: as §1
[8] = molecular target: Sodium channel protein type 1 subunit alpha (Homo sapiens, UniProt P35498); test: Inhibition of human NaV1.1
CYP2C9 = CYP2C9 (Homo sapiens, UniProt P11712); test: Inhibition of CYP2C9 (unknown origin) at 3 uM by high throughput assay relative to control; type: ADME
Chain of CYP2C9 (P11712 whole entry): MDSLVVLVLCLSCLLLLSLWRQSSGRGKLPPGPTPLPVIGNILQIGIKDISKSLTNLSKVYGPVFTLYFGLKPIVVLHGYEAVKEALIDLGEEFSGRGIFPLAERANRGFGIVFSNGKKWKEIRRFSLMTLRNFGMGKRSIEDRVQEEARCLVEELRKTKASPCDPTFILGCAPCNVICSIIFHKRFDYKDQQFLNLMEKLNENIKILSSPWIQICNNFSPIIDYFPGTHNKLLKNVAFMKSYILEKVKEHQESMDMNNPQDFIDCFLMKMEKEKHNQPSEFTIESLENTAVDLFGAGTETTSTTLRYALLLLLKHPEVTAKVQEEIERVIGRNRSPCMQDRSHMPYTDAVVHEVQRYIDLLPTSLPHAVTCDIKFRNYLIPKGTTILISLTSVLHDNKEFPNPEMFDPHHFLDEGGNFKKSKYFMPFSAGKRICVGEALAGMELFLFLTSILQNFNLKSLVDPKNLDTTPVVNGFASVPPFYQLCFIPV

Rattus norvegicus [9] = test: Toxicity in rat assessed as decrease in core body temperature at 100 to 500 mg/kg, po; type: organism-based; settings: in vivo
[10] = Clearance in human liver microsomes; type: ADME, microsome; settings: read-out: CLH
[11] = molecular target: Sodium channel protein type 9 subunit alpha (Homo sapiens, UniProt Q15858); test: Inhibition of human NaV1.7
Chain of Sodium channel protein type 9 subunit alpha (Homo sapiens, UniProt Q15858) (Q15858 whole entry): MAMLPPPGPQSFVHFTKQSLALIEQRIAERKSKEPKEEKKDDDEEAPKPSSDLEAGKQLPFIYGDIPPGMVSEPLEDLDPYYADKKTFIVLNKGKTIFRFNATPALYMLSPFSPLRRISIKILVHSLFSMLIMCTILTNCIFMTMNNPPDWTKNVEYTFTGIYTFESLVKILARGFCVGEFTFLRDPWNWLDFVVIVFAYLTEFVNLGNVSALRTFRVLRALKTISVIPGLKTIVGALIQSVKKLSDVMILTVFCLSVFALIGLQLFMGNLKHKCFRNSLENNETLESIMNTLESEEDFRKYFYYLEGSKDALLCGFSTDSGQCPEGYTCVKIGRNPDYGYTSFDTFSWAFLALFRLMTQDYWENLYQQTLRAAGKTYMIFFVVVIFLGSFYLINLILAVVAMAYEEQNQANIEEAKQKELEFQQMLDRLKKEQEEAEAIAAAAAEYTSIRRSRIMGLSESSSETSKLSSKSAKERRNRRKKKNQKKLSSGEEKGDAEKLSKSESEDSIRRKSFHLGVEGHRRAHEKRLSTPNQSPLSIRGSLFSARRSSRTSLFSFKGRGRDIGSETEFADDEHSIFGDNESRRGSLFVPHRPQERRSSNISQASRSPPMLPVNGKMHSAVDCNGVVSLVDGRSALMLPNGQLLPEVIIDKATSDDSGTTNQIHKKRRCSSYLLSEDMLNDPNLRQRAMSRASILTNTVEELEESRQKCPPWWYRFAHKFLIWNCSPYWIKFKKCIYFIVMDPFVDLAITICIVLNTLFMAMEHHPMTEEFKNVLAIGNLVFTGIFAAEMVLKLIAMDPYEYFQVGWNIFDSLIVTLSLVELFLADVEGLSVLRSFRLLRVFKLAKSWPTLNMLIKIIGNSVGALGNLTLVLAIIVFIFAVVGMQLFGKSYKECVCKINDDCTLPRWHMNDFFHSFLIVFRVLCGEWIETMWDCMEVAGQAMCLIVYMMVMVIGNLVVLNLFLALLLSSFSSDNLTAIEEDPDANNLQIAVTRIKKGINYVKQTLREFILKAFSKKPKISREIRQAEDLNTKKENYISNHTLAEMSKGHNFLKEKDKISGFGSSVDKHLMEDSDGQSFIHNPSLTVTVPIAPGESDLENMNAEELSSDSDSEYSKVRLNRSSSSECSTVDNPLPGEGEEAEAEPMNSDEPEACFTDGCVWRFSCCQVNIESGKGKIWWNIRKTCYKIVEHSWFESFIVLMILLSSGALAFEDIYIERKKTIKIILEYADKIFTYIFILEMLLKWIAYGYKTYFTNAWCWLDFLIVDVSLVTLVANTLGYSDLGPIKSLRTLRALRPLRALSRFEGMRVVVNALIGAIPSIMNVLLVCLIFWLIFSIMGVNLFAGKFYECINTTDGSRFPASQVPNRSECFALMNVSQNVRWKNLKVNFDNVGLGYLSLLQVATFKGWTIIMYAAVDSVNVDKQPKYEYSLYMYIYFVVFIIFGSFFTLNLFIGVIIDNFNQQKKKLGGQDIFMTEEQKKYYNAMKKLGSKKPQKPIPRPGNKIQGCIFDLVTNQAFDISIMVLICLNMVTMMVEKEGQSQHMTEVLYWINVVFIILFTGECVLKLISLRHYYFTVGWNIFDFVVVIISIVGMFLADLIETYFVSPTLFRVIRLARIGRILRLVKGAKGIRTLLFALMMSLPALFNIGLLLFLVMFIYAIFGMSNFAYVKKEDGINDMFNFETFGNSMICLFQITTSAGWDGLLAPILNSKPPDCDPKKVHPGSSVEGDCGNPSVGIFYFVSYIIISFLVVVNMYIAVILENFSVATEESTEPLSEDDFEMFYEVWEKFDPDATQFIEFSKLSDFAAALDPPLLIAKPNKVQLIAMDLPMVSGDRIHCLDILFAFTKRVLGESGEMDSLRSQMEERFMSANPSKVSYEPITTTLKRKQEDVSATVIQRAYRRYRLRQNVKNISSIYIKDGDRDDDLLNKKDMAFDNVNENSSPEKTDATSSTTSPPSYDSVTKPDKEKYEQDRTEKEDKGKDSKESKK

[12] = molecular target: Sodium channel protein type 10 subunit alpha (Homo sapiens, UniProt Q9Y5Y9); test: Inhibition of human NaV1.8
[13] = Ratio of drug level in cynomolgus monkey treated with (2-(4-(3-chloro-4-(trifluoromethoxy)benzylcarbamoyl)-2-fluorophenylsulfonylimino)thiazol-3(2H)-yl)methyl dihydrogen phosphate at 30 mg/kg to IC50 for cynomolgus monkey NaV1.3; type: ADME, organism-based, Macaca fascicularis; settings: in vivo
[14] = molecular target: Sodium channel protein type 5 subunit alpha (Homo sapiens, UniProt Q14524); test: Inhibition of human NaV1.5
[15] = Aqueous solubility of compound; type: physicochemical; settings: buffer
[16] = Protein binding in dog plasma; type: ADME, cell-free, Canis lupus familiaris; settings: read-out: PPB
[17] = Ratio of drug level in tibial nerve transection surgery model of rat treated with (2-(4-(3-chloro-4-(trifluoromethoxy)benzylcarbamoyl)-2-fluorophenylsulfonylimino)thiazol-3(2H)-yl)methyl dihydrogen phosphate at 3 to 10 mg/kg administered as iv bolus dose to IC50 for rat NaV1.3; type: ADME, organism-based; settings: in vivo
Tibial nerve [18] = test: Effect on heat evoked afferent firing in rat skin-tibial nerve at 0.01 to 1 uM; type: functional, tissue-based
In short: (§2)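 Compound was applied to the isolated skin-tibial nerve preparation at 0.01, 0.03, 0.1, 0.3 and 1 µM. Heat-evoked afferent firing and ongoing nerve activity were recorded.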

[19] = molecular target: Sodium channel protein type 8 subunit alpha (Homo sapiens, UniProt Q9UQD0); test: Inhibition of human NaV1.6
[20] = Oral bioavailability in rat; type: ADME, organism-based; settings: in vivo
MDR1 = test: Efflux ratio of permeability across basolateral to apical over apical to basolateral side in RRCK cells expressing MDR1; type: ADME, cell-based, Canis lupus familiaris, MDCKII-LE; settings: dog, MDCK-MDR1
[21] = Protein binding in rat plasma by equilibrium dialysis method; type: ADME, cell-free; settings: read-out: PPB (converted)
In short: (§3)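 Plasma protein binding measured by equilibrium dialysis.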

[22] = molecular target: Sodium channel protein type 2 subunit alpha (Homo sapiens, UniProt Q99250); test: Inhibition of human NaV1.2
Chain of Sodium channel protein type 2 subunit alpha (Q99250 whole entry): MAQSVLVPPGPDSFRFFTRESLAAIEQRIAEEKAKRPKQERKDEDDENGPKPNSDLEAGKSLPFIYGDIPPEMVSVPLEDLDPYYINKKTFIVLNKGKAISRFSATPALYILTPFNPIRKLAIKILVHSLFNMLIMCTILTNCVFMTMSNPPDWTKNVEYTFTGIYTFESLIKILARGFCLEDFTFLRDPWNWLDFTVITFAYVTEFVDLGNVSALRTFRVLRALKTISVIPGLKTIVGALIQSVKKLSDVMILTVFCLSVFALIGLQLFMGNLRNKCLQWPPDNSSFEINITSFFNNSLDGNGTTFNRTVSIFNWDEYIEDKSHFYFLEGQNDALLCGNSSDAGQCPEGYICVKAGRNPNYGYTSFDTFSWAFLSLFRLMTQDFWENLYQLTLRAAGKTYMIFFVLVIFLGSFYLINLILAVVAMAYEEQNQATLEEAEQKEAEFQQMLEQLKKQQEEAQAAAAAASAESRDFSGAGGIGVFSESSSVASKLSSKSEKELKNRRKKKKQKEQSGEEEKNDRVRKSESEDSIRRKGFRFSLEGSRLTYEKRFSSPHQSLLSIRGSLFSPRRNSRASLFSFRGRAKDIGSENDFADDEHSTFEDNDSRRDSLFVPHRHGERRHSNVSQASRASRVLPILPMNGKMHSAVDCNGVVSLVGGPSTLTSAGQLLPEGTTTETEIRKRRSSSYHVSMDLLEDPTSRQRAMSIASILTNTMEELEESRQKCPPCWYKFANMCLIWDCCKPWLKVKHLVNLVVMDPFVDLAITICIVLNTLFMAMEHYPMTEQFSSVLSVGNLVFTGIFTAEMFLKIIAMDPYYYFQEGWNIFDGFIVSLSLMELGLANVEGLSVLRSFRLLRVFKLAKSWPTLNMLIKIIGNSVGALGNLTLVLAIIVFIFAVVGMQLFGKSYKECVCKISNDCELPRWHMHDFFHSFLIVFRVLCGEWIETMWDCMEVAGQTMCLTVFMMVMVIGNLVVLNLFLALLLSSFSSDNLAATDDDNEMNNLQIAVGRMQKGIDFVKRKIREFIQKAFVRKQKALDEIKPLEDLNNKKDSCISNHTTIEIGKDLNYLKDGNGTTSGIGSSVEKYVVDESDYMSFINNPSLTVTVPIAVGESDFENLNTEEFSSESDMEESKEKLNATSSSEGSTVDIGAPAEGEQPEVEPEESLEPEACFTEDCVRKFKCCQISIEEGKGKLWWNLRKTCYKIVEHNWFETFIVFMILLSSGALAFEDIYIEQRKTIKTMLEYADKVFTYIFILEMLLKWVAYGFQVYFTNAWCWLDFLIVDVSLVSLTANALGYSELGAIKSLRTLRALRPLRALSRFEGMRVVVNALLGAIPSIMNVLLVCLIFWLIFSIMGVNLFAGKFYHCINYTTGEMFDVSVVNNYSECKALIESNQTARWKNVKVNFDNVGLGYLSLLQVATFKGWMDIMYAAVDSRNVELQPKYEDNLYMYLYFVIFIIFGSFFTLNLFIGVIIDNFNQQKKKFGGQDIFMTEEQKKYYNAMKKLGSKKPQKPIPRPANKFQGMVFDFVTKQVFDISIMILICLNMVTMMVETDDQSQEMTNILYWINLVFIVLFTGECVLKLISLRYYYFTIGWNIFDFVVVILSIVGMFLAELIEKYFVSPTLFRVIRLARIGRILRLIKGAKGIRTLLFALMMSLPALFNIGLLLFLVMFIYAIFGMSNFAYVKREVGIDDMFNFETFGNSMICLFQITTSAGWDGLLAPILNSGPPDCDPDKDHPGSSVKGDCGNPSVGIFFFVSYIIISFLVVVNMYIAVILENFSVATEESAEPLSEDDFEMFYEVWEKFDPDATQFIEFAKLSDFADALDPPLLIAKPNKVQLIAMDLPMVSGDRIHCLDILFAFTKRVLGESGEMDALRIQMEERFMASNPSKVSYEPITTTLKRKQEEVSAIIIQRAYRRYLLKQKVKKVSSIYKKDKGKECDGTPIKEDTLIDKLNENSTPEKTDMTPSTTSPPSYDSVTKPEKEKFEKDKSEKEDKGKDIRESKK

Rattus norvegicus [23] = test: Toxicity in rat assessed as decrease in heart rate at 100 to 500 mg/kg, po; type: organism-based; settings: in vivo
[24] = molecular target: Voltage-gated inwardly rectifying potassium channel KCNH2 (Homo sapiens, UniProt Q12809); test: Inhibition of human ERG
Tibial nerve [25] = test: Effect on ongoing nerve activity in rat skin-tibial nerve at 0.01 to 1 uM; type: functional, tissue-based; in short: as §2
[26] = Protein binding in human plasma by equilibrium dialysis method; type: ADME, cell-free; settings: read-out: PPB (converted); in short: as §3
[27] = Volume of distribution in rat; type: ADME, organism-based; settings: in vivo
CYP3A4 = CYP3A4 (Homo sapiens, UniProt P08684); test: Inhibition of CYP3A4 (unknown origin) at 3 uM by high throughput assay relative to control; type: ADME
Chain of CYP3A4 (P08684 whole entry): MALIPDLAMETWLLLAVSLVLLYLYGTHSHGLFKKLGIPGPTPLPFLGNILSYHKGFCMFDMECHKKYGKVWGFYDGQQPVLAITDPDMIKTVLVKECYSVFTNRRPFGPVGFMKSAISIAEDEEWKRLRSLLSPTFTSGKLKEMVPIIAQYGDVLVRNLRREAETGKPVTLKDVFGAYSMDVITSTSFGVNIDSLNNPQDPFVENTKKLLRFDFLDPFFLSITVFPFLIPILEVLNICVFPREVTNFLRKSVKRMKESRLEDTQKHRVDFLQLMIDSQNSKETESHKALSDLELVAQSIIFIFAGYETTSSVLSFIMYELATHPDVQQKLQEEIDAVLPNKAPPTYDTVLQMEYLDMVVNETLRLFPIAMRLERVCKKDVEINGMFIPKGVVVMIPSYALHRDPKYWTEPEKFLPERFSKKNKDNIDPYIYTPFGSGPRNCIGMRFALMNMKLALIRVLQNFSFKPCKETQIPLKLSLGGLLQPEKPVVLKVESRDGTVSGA

Rattus norvegicus [28] = test: Toxicity in rat assessed as increase in blood pressure at 100 to 500 mg/kg, po; type: organism-based; settings: in vivo
[29] = Ratio of drug level in rat at 100 mg/kg, po to IC50 for rat NaV1.3; type: ADME, organism-based; settings: in vivo
[30] = Clearance in rat; type: ADME, organism-based; settings: in vivo
[31] = molecular target: Sodium channel protein type 3 subunit alpha (Rattus norvegicus, UniProt P08104); test: Inhibition of rat NaV1.3 by electrophysiological method
[32] = molecular target: Sodium channel protein type 4 subunit alpha (Homo sapiens, UniProt P35499); test: Inhibition of human NaV1.4
[33] = molecular target: Sodium channel protein type 9 subunit alpha (Rattus norvegicus, UniProt O08562); test: Inhibition of rat NaV1.7

SMILES: O=C(NCc1ccc(OC(F)(F)F)c(Cl)c1)c1ccc(S(=O)(=O)Nc2cncnc2)c(F)c1
- IC50 [1]: > 3000 nM
- pKa [2]: 4.6
- logD [3]: 2

SMILES: O=C(Cc1ccccc1)Nc1ccc(S(=O)(=O)Nc2nccs2)cc1
- IC50 [1]: 3790 nM

SMILES: O=S(=O)(CCc1ccc(C(F)(F)F)cc1)c1ccc(S(=O)(=O)Nc2nccs2)cc1
- IC50 [1]: 155 nM

SMILES: O=S(=O)(Nc1nccs1)c1ccc(S(=O)(=O)N2CCC(c3cccc(C(F)(F)F)n3)CC2)cc1F
- IC50 [1]: 1640 nM

SMILES: O=C(c1ccc(OC(F)(F)F)c(Cl)c1)N1CC(OCc2ccc(S(=O)(=O)Nc3ncns3)cc2)C1
- IC50 [1]: 237 nM
- logD [3]: 1.3

SMILES: O=S(=O)(NCc1ccc(C(F)(F)F)cc1)c1ccc(S(=O)(=O)Nc2nccs2)cc1
- IC50 [1]: 160 nM

SMILES: O=S(=O)(Nc1nccs1)c1ccc(-c2nnc(Cc3ccc(Cl)c(Cl)c3)[nH]2)cc1
- IC50 [1]: 45 nM

SMILES: O=C(NCc1ccc(OC(F)(F)F)c(Cl)c1)c1ccc(S(=O)(=O)Nc2ncccn2)c(F)c1
- IC50 [1]: 374 nM
- logD [3]: 1.8

SMILES: CC(C)C[C@H](CN)CC(=O)O
- Activity (Rattus norvegicus [4]): Active
- Activity (Rattus norvegicus [5]): Active
- Activity (Rattus norvegicus [6]): Active
- Activity (Rattus norvegicus [7]): Active

SMILES: CN(Cc1ccc(OC(F)(F)F)c(Cl)c1)C(=O)c1ccc(S(=O)(=O)Nc2ncns2)c(F)c1
- IC50 [1]: 522 nM
- logD [3]: 1.3

SMILES: O=C(NCc1ccccc1)c1ccc(S(=O)(=O)Nc2nccs2)cc1
- IC50 [1]: 4450 nM

SMILES: O=S(=O)(Nc1nccs1)c1ccc(S(=O)(=O)N2CC[C@H](Oc3ccc(C(F)(F)F)cn3)C2)cc1F
- IC50 [1]: 851 nM

SMILES: O=C(NCc1ccc(OC(F)(F)F)c(Cl)c1)c1ccc(S(=O)(=O)Nc2nccs2)c(F)c1
- IC50 [8]: 20 nM
- inhibition at 3 µM (CYP2C9): 66%
- Activity (Rattus norvegicus [9]): Toxic
- microsomal CLint [10]: < 8 µL/min/mg
- IC50 [11]: 289 nM
- IC50 [12]: 12400 nM
- Ratio [13]: 62
- IC50 [14]: 15800 nM
- solubility [15]: 12 µg/mL (≈ 23.5 µM)
- IC50 [1]: 11 nM
- pKa [2]: 6.4
- fraction unbound [16]: < 0.002
- Ratio [17]: <= 15
- Activity (Tibial nerve [18]): inactive
- IC50 [19]: 1050 nM
- bioavailability [20]: 58%
- efflux ratio (MDR1): 3.5
- fraction unbound [21]: 0.002
- IC50 [22]: 429 nM
- Activity (Rattus norvegicus [23]): Toxic
- IC50 [24]: 17700 nM
- Activity (Tibial nerve [25]): inactive
- fraction unbound [26]: 0.002
- Vd [27]: 1.1 L/kg
- inhibition at 3 µM (CYP3A4): 66%
- Activity (Rattus norvegicus [28]): Toxic
- Ratio [29]: 12
- logD [3]: 3.3
- clearance [30]: 3.9 mL/min/kg

SMILES: O=C(NCc1ccc(OC(F)(F)F)c(Cl)c1)c1ccc(S(=O)(=O)Nc2nccs2)cc1
- IC50 [1]: 20 nM
- logD [3]: 3.1

SMILES: O=C(c1ccc(S(=O)(=O)Nc2ncns2)c(F)c1)N1CCC(c2noc(-c3ccccc3C(F)(F)F)n2)CC1
- IC50 [1]: 1950 nM

SMILES: O=S(=O)(Nc1nccs1)c1ccc(S(=O)(=O)N2CC(Oc3ccccc3)C2)cc1F
- IC50 [1]: 959 nM
- logD [3]: 1.4

SMILES: O=S(=O)(Nc1nccs1)c1ccc(S(=O)(=O)N2CCC[C@@H]2CNc2ncnc3[nH]ccc23)cc1F
- IC50 [1]: > 3000 nM

SMILES: O=S(=O)(Nc1nccs1)c1ccc(S(=O)(=O)N2CCCCC2c2cc(-c3ccccc3)[nH]n2)cc1F (configuration not stated)
- IC50 [1]: 1830 nM

SMILES: O=C(NCc1ccc(OC(F)(F)F)c(Cl)c1)c1ccc(S(=O)(=O)Nc2cccnn2)c(F)c1
- IC50 [1]: 1790 nM
- logD [3]: 2.4

SMILES: O=S(=O)(Nc1nccs1)c1ccc(-c2nnc(Cc3ccc(C(F)(F)F)cc3)[nH]2)cc1
- IC50 [1]: 124 nM

SMILES: O=C(COc1ccc(F)cc1)N1CCc2cc(S(=O)(=O)Nc3nccs3)ccc21
- IC50 [1]: 2510 nM
- logD [3]: 1.8

SMILES: O=S(=O)(Nc1nccs1)c1ccc(S(=O)(=O)N2CC[C@H](Oc3c(Cl)cccc3Cl)C2)cc1F
- IC50 [1]: 945 nM
- logD [3]: 2.6

SMILES: O=C(NCc1ccc(C(F)(F)F)cc1)c1ccc(S(=O)(=O)Nc2nccs2)cc1
- IC50 [1]: 147 nM
- logD [3]: 2.5

SMILES: O=S(=O)(Nc1ncns1)c1ccc(Oc2ccc(OC(F)(F)F)c(Cl)c2)cc1
- IC50 [1]: 296 nM
- logD [3]: 2.5

SMILES: O=C(NCc1ccc(OC(F)(F)F)c(Cl)c1)c1ccc(S(=O)(=O)Nc2ncc(F)cn2)c(F)c1
- IC50 [1]: 993 nM
- logD [3]: 2.1

SMILES: O=C(COc1ccc(F)cc1)N1CCc2cc(S(=O)(=O)Nc3ncns3)ccc21
- IC50 [1]: 1270 nM
- logD [3]: 0.4

SMILES: O=C(Nc1ccc(S(=O)(=O)Nc2nccs2)cc1)C(c1ccccc1)c1ccccc1
- IC50 [8]: 32 nM
- inhibition at 3 µM (CYP2C9): 79%
- microsomal CLint [10]: 15 µL/min/mg
- IC50 [11]: 5200 nM
- IC50 [12]: 3000 nM
- IC50 [14]: 9200 nM
- solubility [15]: 268 µg/mL (≈ 596 µM)
- IC50 [1]: 17 nM
- IC50 [31]: 6 nM
- IC50 [19]: 10300 nM
- IC50 [32]: 10000 nM
- efflux ratio (MDR1): 30
- IC50 [22]: 393 nM
- logD [3]: 3.3
- IC50 [33]: 68 nM

SMILES: O=C(NCc1ccc(OC(F)(F)F)cc1)c1ccc(S(=O)(=O)Nc2nccs2)cc1
- IC50 [1]: 197 nM
- logD [3]: 2.6

SMILES: O=C(c1ccc(S(=O)(=O)Nc2ncns2)c(F)c1)N1CCC(c2ccnc(C(F)(F)F)n2)CC1
- IC50 [1]: 6680 nM

SMILES: O=C(NCc1ccc(OC(F)(F)F)c(Cl)c1)c1ccc(S(=O)(=O)Nc2ncns2)c(F)c1
- IC50 [8]: 12 nM
- inhibition at 3 µM (CYP2C9): 88%
- microsomal CLint [10]: < 8 µL/min/mg
- IC50 [11]: 1800 nM
- IC50 [12]: 11300 nM
- IC50 [14]: 4870 nM
- solubility [15]: 369 µg/mL (≈ 722 µM)
- IC50 [1]: 13 nM
- pKa [2]: 3.3
- IC50 [19]: 2100 nM
- bioavailability [20]: 4%
- efflux ratio (MDR1): 1
- IC50 [22]: 920 nM
- IC50 [24]: > 100000 nM
- Vd [27]: 0.1 L/kg
- inhibition at 3 µM (CYP3A4): 88%
- logD [3]: 2.1
- clearance [30]: 4.4 mL/min/kg

From ChEMBL document CHEMBL4257443, “The discovery of a potent Nav1.3 inhibitor with good oral pharmacokinetics” (Medchemcomm, 2017)
